What all share (assay type): functional
One experiment relates to Enterococcus faecalis. The experiment in a line: In vitro antibacterial activity against Streptococcus faecalis 2473. A digest of the protocol:
(§1)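 Two-fold agar dilution MIC on Mueller-Hinton agar (pH 7.4), following the Japan Society of Chemotherapy MIC Committee method. Inoculum was about 10⁶ CFU, and growth was read after 20 h at 37 °C. MIC is reported in µg/mL.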

For experiment [1], the system named is Staphylococcus epidermidis. The experiment in a line: In vitro antibacterial activity against Streptococcus epidermis 8. The essentials: as §1
In the next experiment the test system is Enterobacter cloacae. The experiment in a line: In vitro antibacterial activity against Enterobacter cloacae 963.
The subject of a further experiment is Streptococcus pyogenes. The experiment in a line: In vitro antibacterial activity against Streptococcus pyogenes A65. The essentials: as §1
The subject of another experiment is Klebsiella pneumoniae. The experiment is described as follows: In vitro antibacterial activity against Klebsiella pneumoniae 13. The essentials:
as §1

For experiment [2], the species on record is Mus musculus. The experiment is described as follows: Oral efficacy against Pseudomonas aeruginosa 12 on Systemic Infections in Mice. A digest of the protocol: (§2)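 Groups of at least 10 male Std-ddY mice (20 ± 2 g) were infected ip, with S. pyogenes A65 at 3×10^7 cells or P. aeruginosa 12 at 4×10^3 cells. Compounds were suspended in 0.2% sodium carboxymethylcellulose and given orally at 0 and 6 h postinfection. The result is reported as ED50 in mg/kg.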

The subject of experiment [3] is Serratia marcescens. The experiment in a line: In vitro antibacterial activity against Serratia marcescens S-9. The essentials: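 MIC (µg/mL) by 2-fold agar dilution on Mueller-Hinton agar (pH 7.4), following the Japan Society of Chemotherapy MIC Committee method. Inoculum of about 10⁶ CFU. Growth was read after 20 h at 37 °C.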
Experiment [4] has as its system Pseudomonas aeruginosa. The experiment is described as follows: In vitro antibacterial activity against Pseudomonas aeruginosa 12. A digest of the protocol:
as §1

Experiment [5] deals with Escherichia coli. The experiment in a line: In vitro antibacterial activity against Escherichia coli P-5101. The essentials:
as §1

For a further experiment, the system named is Moraxella bovis. The experiment is described as follows: In vitro antibacterial activity against glucose nonfermenter Moraxella bovis P-7101. A digest of the protocol:
as §1

The species entered for experiment [6] is Mus musculus. The experiment is described as follows: Oral efficacy against Streptococcus pyogenes A65 on Systemic Infections in Mice. A digest of the protocol: as §2
Experiment [7] deals with Pseudomonas aeruginosa. The experiment in a line: In vitro antibacterial activity against Pseudomonas aeruginosa IFO 3445. The essentials:
as §1

Experiment [8] deals with Staphylococcus aureus. The experiment in a line: In vitro antibacterial activity against Staphylococcus aureus 50774. A digest of the protocol: as §1
Experiment [9] concerns Escherichia coli. The experiment in a line: In vitro antibacterial activity against Escherichia coli NIHJ JC-2. A digest of the protocol:
as §1

For experiment [10], the system named is Serratia marcescens. The experiment in a line: In vitro antibacterial activity against Serratia marcescence S-9. A digest of the protocol: as §1
Experiment [11] deals with Staphylococcus aureus. The experiment in a line: In vitro antibacterial activity against Staphylococcus aureus 209P JC-1. A digest of the protocol: as §1

Drawing on ChEMBL document CHEMBL1124792, “Synthesis and structure-activity relationships of 5-substituted 6,8-difluoroquinolones, including sparfloxacin, a new quinolone antibacterial agent with improved potency” (1990), this text covers MIC and ED50 for seven compounds.

Structures are written as SMILES. Converted amounts (≈) assume the structure as drawn.

In general, MIC refers to the smallest concentration in the dilution series that meets the test's criterion for growth inhibition. The ED50 is the dose at which the effect has come halfway, by size or by number of responders. Higher therefore signals weaker potency. On to `O=C(O)c1cn(C2CC2)c2c(F)c(N3CCNCC3)c(F)cc2c1=O`, for which the MIC with Enterococcus faecalis came to 0.78 µg/mL (≈ 2.23 µM); in [1], 0.025 µg/mL (≈ 0.0716 µM); against Enterobacter cloacae, 0.025 µg/mL (≈ 0.0716 µM); in the experiment on Streptococcus pyogenes it was 0.2 µg/mL (≈ 0.573 µM); with Klebsiella pneumoniae it was 0.0125 µg/mL (≈ 0.0358 µM); against Serratia marcescens [3], 0.025 µg/mL (≈ 0.0716 µM). Further, the MIC in the experiment with Pseudomonas aeruginosa [4] amounted to 0.05 µg/mL (≈ 0.143 µM); against Escherichia coli [5], 0.0031 µg/mL (≈ 0.00887 µM); against Moraxella bovis it was 0.39 µg/mL (≈ 1.12 µM); in the experiment on Pseudomonas aeruginosa [7], 0.2 µg/mL (≈ 0.573 µM); against Staphylococcus aureus [8], 0.05 µg/mL (≈ 0.143 µM). The ED50 in the experiment listed under Mus musculus [2] came out at 1.22 mg/kg; in the experiment listed under Mus musculus [6], 20.5 mg/kg.

`CC1CN(c2c(F)c(N)c3c(=O)c(C(=O)O)cn(C4CC4)c3c2F)CCN1` (stereo not drawn): the MIC worked out at 0.39 µg/mL (≈ 1.03 µM) against Enterococcus faecalis; 0.025 µg/mL (≈ 0.0661 µM) in experiment [1]; 0.025 µg/mL (≈ 0.0661 µM) with Enterobacter cloacae; 0.39 µg/mL (≈ 1.03 µM) in the experiment with Streptococcus pyogenes; 0.0125 µg/mL (≈ 0.033 µM) against Klebsiella pneumoniae; 0.006 µg/mL (≈ 0.0159 µM) in the experiment on Escherichia coli [9]. The MIC against Pseudomonas aeruginosa [4] came to 0.2 µg/mL (≈ 0.529 µM); against Escherichia coli [5] it was 0.0063 µg/mL (≈ 0.0166 µM); in the experiment with Serratia marcescens [10], 0.05 µg/mL (≈ 0.132 µM); against Moraxella bovis, 0.39 µg/mL (≈ 1.03 µM); with Staphylococcus aureus [11], 0.025 µg/mL (≈ 0.0661 µM); in the experiment with Pseudomonas aeruginosa [7] it was 0.2 µg/mL (≈ 0.529 µM). In the experiment on Staphylococcus aureus [8], this compound had an MIC of 0.025 µg/mL (≈ 0.0661 µM). Further, the figures for the 50% effective dose (ED50) in the experiment listed under Mus musculus [2] and in the experiment listed under Mus musculus [6] were 1.11 mg/kg and 6.54 mg/kg, respectively.

For the compound `Nc1c(F)c(N2CCNCC2)c(F)c2c1c(=O)c(C(=O)O)cn2C1CC1`, the MIC came out at 0.39 µg/mL (≈ 1.07 µM) in the experiment with Enterococcus faecalis; 0.05 µg/mL (≈ 0.137 µM) in experiment [1]; 0.0125 µg/mL (≈ 0.0343 µM) against Enterobacter cloacae; 0.2 µg/mL (≈ 0.549 µM) with Streptococcus pyogenes; 0.025 µg/mL (≈ 0.0686 µM) with Klebsiella pneumoniae; 0.0063 µg/mL (≈ 0.0173 µM) in the experiment on Escherichia coli [9]. Moreover, the minimal inhibitory concentration (MIC) with Serratia marcescens [3] was 0.05 µg/mL (≈ 0.137 µM); in the experiment on Pseudomonas aeruginosa [4], 0.1 µg/mL (≈ 0.274 µM); in the experiment on Escherichia coli [5], 0.0063 µg/mL (≈ 0.0173 µM); against Moraxella bovis, 0.39 µg/mL (≈ 1.07 µM); in the experiment with Staphylococcus aureus [11] it was 0.05 µg/mL (≈ 0.137 µM); with Pseudomonas aeruginosa [7], 0.39 µg/mL (≈ 1.07 µM). In the experiment on Staphylococcus aureus [8], this compound gave an MIC of 0.05 µg/mL (≈ 0.137 µM). Also, the ED50 in the experiment filed under Mus musculus [2] amounted to 1.56 mg/kg; in the experiment listed under Mus musculus [6] it was 170 mg/kg.

Regarding `CC1CN(c2c(F)c(O)c3c(=O)c(C(=O)O)cn(C4CC4)c3c2F)CCN1` (stereo not drawn), the MIC turned out to be 1.56 µg/mL (≈ 4.11 µM) in the experiment with Enterococcus faecalis; 0.1 µg/mL (≈ 0.264 µM) in [1]; 0.05 µg/mL (≈ 0.132 µM) with Enterobacter cloacae; 0.78 µg/mL (≈ 2.06 µM) in the experiment with Streptococcus pyogenes; 0.1 µg/mL (≈ 0.264 µM) in the experiment on Klebsiella pneumoniae; 0.025 µg/mL (≈ 0.0659 µM) in the experiment with Escherichia coli [9]. Moreover, the MIC worked out at 0.78 µg/mL (≈ 2.06 µM) with Pseudomonas aeruginosa [4]; 0.025 µg/mL (≈ 0.0659 µM) against Escherichia coli [5]; 0.1 µg/mL (≈ 0.264 µM) with Serratia marcescens [10]; 1.56 µg/mL (≈ 4.11 µM) against Moraxella bovis; 0.2 µg/mL (≈ 0.527 µM) in the experiment on Staphylococcus aureus [11]; 0.78 µg/mL (≈ 2.06 µM) with Pseudomonas aeruginosa [7]. The compound further registered an MIC against Staphylococcus aureus [8] of 0.2 µg/mL (≈ 0.527 µM). For the same compound, the ED50 worked out at 5.97 mg/kg in the experiment filed under Mus musculus [2] and 12.5 mg/kg in the experiment filed under Mus musculus [6].

Take `Nc1c(F)c(N2CCNC(CF)C2)c(F)c2c1c(=O)c(C(=O)O)cn2C1CC1` (stereo not drawn): the MIC in the experiment on Enterococcus faecalis was 0.39 µg/mL (≈ 0.984 µM); in [1] it was 0.0125 µg/mL (≈ 0.0315 µM); against Enterobacter cloacae it was 0.025 µg/mL (≈ 0.0631 µM); with Streptococcus pyogenes, 0.2 µg/mL (≈ 0.505 µM); in the experiment with Klebsiella pneumoniae, 0.025 µg/mL (≈ 0.0631 µM); against Escherichia coli [9], 0.0063 µg/mL (≈ 0.0159 µM). In addition, the MIC amounted to 0.2 µg/mL (≈ 0.505 µM) against Pseudomonas aeruginosa [4]; 0.0063 µg/mL (≈ 0.0159 µM) with Escherichia coli [5]; 0.1 µg/mL (≈ 0.252 µM) with Serratia marcescens [10]; 0.39 µg/mL (≈ 0.984 µM) against Moraxella bovis; 0.025 µg/mL (≈ 0.0631 µM) in the experiment on Staphylococcus aureus [11]; 0.39 µg/mL (≈ 0.984 µM) in the experiment with Pseudomonas aeruginosa [7]. The same compound had a minimum inhibitory concentration (MIC) with Staphylococcus aureus [8] of 0.0125 µg/mL (≈ 0.0315 µM). Also, the ED50 in the experiment listed under Mus musculus [2] worked out at 7.02 mg/kg; in the experiment listed under Mus musculus [6] it was 17.4 mg/kg.

As to `C[C@H]1CN(c2c(F)c(N)c3c(=O)c(C(=O)O)cn(C4CC4)c3c2F)CCN1`, the MIC in the experiment with Enterococcus faecalis is 0.39 µg/mL (≈ 1.03 µM); in [1], 0.025 µg/mL (≈ 0.0661 µM); in the experiment with Enterobacter cloacae, 0.0125 µg/mL (≈ 0.033 µM); against Streptococcus pyogenes it was 0.2 µg/mL (≈ 0.529 µM); in the experiment with Klebsiella pneumoniae, 0.0125 µg/mL (≈ 0.033 µM); against Escherichia coli [9] it was 0.0063 µg/mL (≈ 0.0166 µM). Further, the MIC in the experiment with Serratia marcescens [3] was 0.05 µg/mL (≈ 0.132 µM); in the experiment on Pseudomonas aeruginosa [4] it was 0.1 µg/mL (≈ 0.264 µM); against Escherichia coli [5], 0.0063 µg/mL (≈ 0.0166 µM); in the experiment with Moraxella bovis, 0.2 µg/mL (≈ 0.529 µM); in the experiment on Staphylococcus aureus [11], 0.025 µg/mL (≈ 0.0661 µM); against Pseudomonas aeruginosa [7], 0.2 µg/mL (≈ 0.529 µM). In the experiment on Staphylococcus aureus [8], 0.025 µg/mL (≈ 0.0661 µM) was the least that counted as inhibitory (MIC). The ED50 in the experiment filed under Mus musculus [2] was determined as 0.84 mg/kg; in the experiment listed under Mus musculus [6] it was 5.06 mg/kg.

Consider `O=C(O)c1cn(C2CC2)c2c(F)c(N3CCNCC3)c(F)c(F)c2c1=O`, for which the MIC with Enterococcus faecalis stood at 3.13 µg/mL (≈ 8.52 µM); in experiment [1] it was 0.2 µg/mL (≈ 0.544 µM); against Enterobacter cloacae it was 0.025 µg/mL (≈ 0.0681 µM); in the experiment with Streptococcus pyogenes it was 3.13 µg/mL (≈ 8.52 µM); in the experiment on Klebsiella pneumoniae, 0.05 µg/mL (≈ 0.136 µM); in the experiment with Escherichia coli [9], 0.0125 µg/mL (≈ 0.034 µM). Further, the MIC in the experiment with Serratia marcescens [3] amounted to 0.1 µg/mL (≈ 0.272 µM); against Pseudomonas aeruginosa [4], 0.39 µg/mL (≈ 1.06 µM); against Escherichia coli [5], 0.0125 µg/mL (≈ 0.034 µM); with Moraxella bovis, 3.13 µg/mL (≈ 8.52 µM); against Staphylococcus aureus [11], 0.2 µg/mL (≈ 0.544 µM); against Pseudomonas aeruginosa [7], 0.78 µg/mL (≈ 2.12 µM). Moreover, in the experiment on Staphylococcus aureus [8], it took 0.39 µg/mL (≈ 1.06 µM) to inhibit growth (MIC). For the same compound, the ED50 was 3.87 mg/kg in the experiment filed under Mus musculus [2] and 25 mg/kg in the experiment listed under Mus musculus [6].
